# Shown are actives, neighbours in structure and some others; about 5.4% of the full set was active somewhere.
# Mdm2-MdmX inh: disrupts the human Mdm2-MdmX interaction | inhibition, % at 8 µM | 330,000 compounds, 3% hits | AID 485346 | O15151+Q00987 | SaOS-2 split-luciferase Mdm2/MdmX complementation, luminescence;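 active = inhibition of at least 50% at 8 µM in the primary screen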
# CSC inhib: blocks cancer stem cells; cancer stem cell-like cells viability, luminescence; 300,000 compounds, 1.1% hits; inhibition, % at 7.5 µM; in the data active = inhibition above about 75%; tested in HMLE shEcad cells
# SKKanGAS inh: blocks kanamycin growth of S. pyogenes SKKanGAS strain; BacTiter-Glo, 6 h; inhibition, % at 7.5 µM; 300,000 compounds, 1.3% hits;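 active = mean replicate score, as percent of positive control median, at least 50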;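 note: strain carries kanamycin resistance gene driven by streptokinase promoter and grows in 40 µg/ml kanamycin; loss of luminescence reflects streptokinase promoter inhibition or plain growth inhibition; 0% = median of DMSO wells and 100% = positive control at its reference dose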
# aSyn UTR inh: MLPCN primary screen, SNCA 5' untranslated region | alpha-synuclein 5'UTR reporter, inhibitor activity | inhibition, % (tested at 7.5 µM) | 300,000 compounds, 0.82% hits | AID 1813; in the data active = inhibition above about 60%;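 note: H4 neuroglioblastoma cells stably carrying SNCA 5'UTR luciferase fusion; 0% = DMSO wells and 100% = positive control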
# T cruzi inh: T. cruzi replication inhibition. inhibition, % (concentration not given with the values). 300,000 compounds, 1.4% hits. T. cruzi beta-gal in NIH3T3, luminescence, 90 h;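 active = mean inhibition across valid replicates above about 55%, limit read from the data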;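 note: signal also drops with host cell toxicity which is not excluded here; 0% = plate median of DMSO wells and 100% = zero luminescence signal; higher percent means less beta-gal luminescence so fewer parasites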
#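 System – NIH/3T3 host cells with β-galactosidase reporter T. cruzi · Doses – single 50 nL compound addition per well in DMSO · Reagent – 5000 T. cruzi trypomastigotes/well · Medium – Low-serum DMEM with 2% FBS · Timing – ≥90 h infection period, 3 h prior cell attachment · Evaluation – parasite load inhibition, % · Technique – GalScreen luminescence, 60 min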
# Starred values were filed as active, the others as inactive; ? = inconclusive; / = no result given.
SMILES,Mdm2-MdmX inh,CSC inhib,SKKanGAS inh,aSyn UTR inh,T cruzi inh
COc1c(OC(C)=O)ccc(/C=C/c2ccc3cccc(OCc4ccccc4)c3n2)c1[N+](=O)[O-],50,87*,24,-129,10
O=C(Cn1cnc([N+](=O)[O-])n1)NCCO,6,7,-3,2,-3
CCOc1ccc(CN2CCN(Cc3cccc4c3OCO4)CC2CCO)cc1 (configuration not stated),6,4,-10,-7,97*
CN(C(=O)Cc1c(C(=O)O)n(C)c2ccccc12)c1ccc(F)cc1,-19,-9,?,2,-19
O=C(/C=C/c1cn(CC(O)CN2CCCCC2)c2ccccc12)c1ccccc1 (configuration not stated),/,/,-7,-11,14
CCOc1cc(CNCCN2CCOCC2)ccc1OCc1ccccc1Cl,25,61,25,8,56*
COc1cccc(-c2nnc(NC(=O)c3ccc(S(=O)(=O)N4CCOCC4)cc3)o2)c1,28,-9,88*,48,-97
COc1ccc(C2=NN(C(=O)c3cccs3)C(c3ccccc3O)C2)cc1 (configuration not stated),-5,/,41,32,60*
CSCCOC(=O)C1=C(C)NC(=O)NC1c1ccc2c(c1)OCO2 (configuration not stated),8,-3,-7,9,-14
C=C1[C@@H](C)C2[C@H](Cc3ccccc3)NC(=O)[C@]23OC(=O)CC[C@H](O)CCC[C@H](C)C/C=C/[C@H]3[C@@H]1O (some centres not stated),/,/,0,80*,-15
COc1ccc(Cc2nnc(NC(=O)c3ccccc3F)s2)cc1OC,28,-15,-7,21,-16
Cc1ccc(OCC(=O)NNC(=S)NC(=O)C(C)(C)C)c(Br)c1,44,15,90*,-1,27
CCOc1ccc(CN2CCN(Cc3cnn(CC)c3C)CC2CCO)cc1 (configuration not stated),14,20,11,-4,26
CN(C)c1ccc(/C=N/N=C2/NC(=O)/C(=C/c3ccc([N+](=O)[O-])cc3)S2)cc1,40,35,/,/,/
C/C(CC(=O)Nc1ccc(Cl)c(C(F)(F)F)c1)=N\NC(=O)c1cc2ccccc2cc1O,25,76*,95*,-14,-22
O=C(N/N=C/c1ccc(Br)s1)c1cccc([N+](=O)[O-])c1,29,6,-4,70*,-13
Cc1ccc(N=c2c([N+](=O)[O-])nn(-c3ccc(Cl)cc3)n2O)cc1C,2,-8,28,-50,59*
COc1ccc(-c2nn(CC(=O)NCCc3ccccc3)c(=S)n2C)cc1,8,-2,-3,-22,12
COc1ccc(NC(=O)c2sccc2SCc2cccc(C(F)(F)F)c2)cc1,3,22,-4,-15,69*
CC(C)c1ccc(OCC(=O)NNC(=S)NC(=O)c2cccs2)c(Br)c1,46,-9,78*,-14,-10
Cc1ccc(C(C)C)c(OCCCNCc2cccnc2)c1,5,-4,-4,8,41
CC(=O)c1ccc(Sc2nnc(C)s2)c([N+](=O)[O-])c1,38,-6,-2,-30,0
CN1CCC(N(C)CC(=O)Nc2ccc3c(c2)OC(F)(F)O3)CC1,-21,27,-1,-5,44
Cc1ccc([C@H]2C(C(=O)O)=CC[C@@H](c3ccc(C)cc3)N2S(=O)(=O)c2ccc(C)cc2)cc1,0,-12,/,/,/
C[C@@H]1COC(=O)[C@H](Cc2ccc(F)cc2)C/C=C\C[C@@H](CC(=O)N[C@H](CO)Cc2ccccc2)C(=O)N1,-21,9,/,/,/
SMILES,Mdm2-MdmX inh,CSC inhib,SKKanGAS inh,aSyn UTR inh,T cruzi inh
CC(/C=C1\SC(=S)N(NC(=O)c2ccccc2C)C1=O)=C\c1ccccc1,-12,0,6,8,-9
Cc1cc(C)c(S(=O)(=O)NCC(=O)NCc2cc(=O)n(C)c(=O)n2C)c(C)c1,5,-8,-4,1,-6
CCN1C(=O)[C@H]2[C@H]3CN=C(SC)N3[C@@](Cc3ccccc3)(C(=O)OC)[C@H]2C1=O,6,/,/,/,/
CCCCCCCCCCC[C@@H](C[C@@H]1OC(=O)[C@H]1CCCCCC)OC(=O)[C@H](CC(C)C)NC=O,30,102*,10,12,5
CN(C)c1ccc(/C=C/c2nc3ccccc3c(=O)[nH]2)cc1,-49,84*,40,87*,-11
O=C(NCCc1ccccc1)C(=O)NCCC1CCCCN1S(=O)(=O)c1cccs1 (configuration not stated),0,-8,-6,15,17
O=S(=O)(Nc1nc(-c2sccc2Cl)cs1)c1cc(Cl)ccc1Cl,2,119*,85*,-11,16
CCn1cc(C(=O)NC(=S)Nc2ccccc2Br)cn1,12,-6,51*,-51,0

# Source: PubChem (several laboratories)
